Values after ≈ are worked out from the molar mass of the structure shown.
Legend:
Salmonella typhimurium [1] = assay: Mutagenicity in Salmonella typhimurium TA98 at 20 ug/plate in absence of S9 fraction; assay type: toxicity, organism-based; details: salmonella enterica subsp. enterica serovar typhimurium
In short: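 TA98 direct plate incorporation on minimal glucose agar (Vogel-Bonner E, 40% glucose), without S9. Compounds in DMSO were run in triplicate, highest dose nontoxic to bacteria. 4-nitro-o-phenylenediamine (20.0 per plate) was the positive control and DMSO the negative. Revertants were counted manually. Mutagenic meant at least double the negative-control revertants at two consecutive doses. Values are means of two independent experiments.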

Leishmania amazonensis = assay: Leishmanicidal activity against axenic amastigote stage of Leishmania amazonensis MHOM/BR/76/LTB-012 assessed as growth inhibition after 72 hrs by MTT assay; assay type: functional, organism-based; details: MHOM/BR/76/LTB-012, 72 h
In short: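 L. amazonensis axenic amastigotes (MHOM/BR/76/LTB-012), weekly passages in MAA/20 at 32 °C, 5% CO2. Seeded in 96-well plates; compounds in DMSO at 100 to 1 final, 72 h. MTT added for 4 h, stopped with 50% isopropanol–10% SDS, 30 min agitation at room temperature, A570. Triplicate; % inhibition versus control, IC50 from several concentrations.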

Trypanosoma cruzi [2] = assay: Trypanosomicidal activity against axenic epimastigote stage of Trypanosoma cruzi Tulahuen 2 assessed as growth inhibition; assay type: functional, organism-based
In short: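 Tulahuen 2 epimastigotes grown axenically at 28 °C in BHI-tryptose with 5% FCS, harvested late log phase, 3×10^6/mL in 24-well plates. Compound added from DMSO stock (≤1% DMSO). Growth as A590 at day 0 and day 5; % inhibition from blank-corrected absorbances; ID50 = concentration halving absorbance relative to untreated controls.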

[3] = Selectivity index, ratio of IC50 for mouse J774.1 cells to IC50 for amastigote stage of Trypanosoma cruzi Tulahuen C4; assay type: toxicity; details: read-out: Ratio IC50
Trypanosoma cruzi [4] = assay: Trypanosomicidal activity against amastigote stage of Trypanosoma cruzi Tulahuen C4 transfected with beta-D-galactosidase infected in african green monkey Vero cells assessed as growth inhibition incubated 5 days prior to beta-D-galactopyranoside addition measured after 4 to 5 hrs by colorimetric assay; assay type: functional, organism-based
In short: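 VERO monolayer in phenol red-free RPMI 1640 with 10% FCS, infected with 5×10^4 LacZ-transfected Tulahuen C4 trypomastigotes/well, 24 h at 37 °C, 5% CO2. Compounds added for 5 days. CPRG substrate added, 4–5 h at 37 °C, A570. Actives (>50% inhibition) retested in duplicate at 10.0–0.16; IC50 by logarithmic regression versus untreated control.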

[5] = Selectivity index, ratio of IC50 for mouse J774.1 cells to MIC for Mycobacterium tuberculosis H37Rv; assay type: functional
In short: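 Cytotoxicity: J774.1 macrophages in DMEM with 4 mM L-glutamine and 10% heat-inactivated FCS, seeded at 5 × 10^4/well, attached 48 h at 37 °C, 5% CO2. Exposed 48 h to 12.5–400.0 µM compound or vehicle. MTT at 0.1 mg/mL final for 3 h, formazan dissolved in DMSO/glycine buffer pH 10.5, A560 read. IC50 by linear regression, divided by the MIC against the same MTB strain.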

[6] = Cytotoxicity against mouse J774.1 cells assessed as cell viability after 48 hrs by MTT assay; assay type: cell-based; details: J774.1, 48 h
In short: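 J774.1 macrophages in DMEM with 4 mM L-glutamine and 10% heat-inactivated FCS, 5×10^4 cells/well, attached 48 h at 37 °C, 5% CO2. Exposed 48 h to compounds (12.5–400.0 µM) or vehicle. MTT 0.1 mg/mL final, 3 h at 37 °C; formazan dissolved in DMSO/glycine buffer pH 10.5, A560. IC50 by linear regression versus solvent control.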

[7] = test system: Mycobacterium tuberculosis; assay: Antimycobacterial activity against Mycobacterium tuberculosis H37Rv assessed as growth inhibition after 5 days by MTT assay; assay type: functional; details: 120 h
In short: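 MTB inoculum made from 20–30-day slant growth in Tween 80/0.2% BSA, adjusted to McFarland No. 1, then diluted in 7H9GC broth (Middlebrook 7H9, glycerol, Casitone, OADC). Final inoculum about 1.2 × 10^6 CFU/mL. Compounds taken from DMSO stock to final 0.4–25 in broth, with a DMSO control. Plates run 5 days at 37 °C, then tetrazolium (MTT)–Tween 80 added for a further 24 h at 37 °C. Read-out is MIC.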

Salmonella typhimurium [8] = assay: Mutagenicity in Salmonella typhimurium TA98 at 6.2 to 500 ug/plate in presence of S9 fraction; assay type: toxicity, organism-based; details: salmonella enterica subsp. enterica serovar typhimurium
In short: (§1)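 Direct plate incorporation with S. typhimurium TA98 on minimal glucose agar (Vogel-Bonner E, 40% glucose). Compounds in DMSO assayed in triplicate at doses starting from the highest non-toxic dose, with or without Aroclor-treated mouse liver S9. Controls: DMSO, 4-nitro-o-phenylenediamine (−S9), 2-aminofluorene (+S9). Revertants counted manually; mutagenic if ≥2× negative control at two consecutive doses.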

Salmonella typhimurium [9] = assay: Mutagenicity in Salmonella typhimurium TA98 at 6.2 to 500 ug/plate in absence of S9 fraction; assay type: toxicity, organism-based; details: salmonella enterica subsp. enterica serovar typhimurium; in short: as §1
[10] = Ratio of compound IC50 to amphotericin B IC50 for mouse J774.1 cells; assay type: ADME; details: read-out: Ratio IC50
[11] = Selectivity index, ratio of IC50 for mouse J774.1 cells to IC50 for axenic amastigote stage of Leishmania amazonensis MHOM/BR/76/LTB-012; assay type: toxicity; details: read-out: Ratio IC50
[12] = Selectivity index, ratio of IC50 for african green monkey Vero cells to IC50 for amastigote stage of Trypanosoma cruzi Tulahuen C4; assay type: toxicity, cell-based; details: read-out: Ratio IC50
Plasma = assay: Metabolic stability in human plasma at pH 3 at 40 uM after 3 hrs; assay type: ADME, cell-free; details: pH 3, 3 h
[13] = Aqueous stability of the compound in Tris.HCl buffer at pH 7.4 at 1 mM after 24 hrs by spectrophotometric analysis; assay type: physicochemical; details: pH 7.4, 24 h, 1000 µM
In short: (§2)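 Compound from DMSO stock, 1 mM final in aqueous buffer (KCl·HCl pH 2, acetate pH 5, Tris·HCl pH 7.4 or 8.3), incubated 37 °C for 24 h. Absorbance spectrum 250–450 nm compared with a freshly prepared, unincubated solution. TLC of ethyl acetate extracts to confirm or exclude decomposition products.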

[14] = Aqueous stability of the compound in acetate buffer at pH 5 at 1 mM after 24 hrs by spectrophotometric analysis; assay type: physicochemical; details: pH 5, 24 h, 1000 µM; in short: as §2
[15] = Aqueous stability of the compound in KCl.HCl buffer at pH 2 at 1 mM after 24 hrs by spectrophotometric analysis; assay type: physicochemical; details: pH 2, 24 h, 1000 µM; in short: as §2
Salmonella typhimurium [16] = assay: Mutagenicity in Salmonella typhimurium TA98 at 3.1 to 250 ug/plate in presence of S9 fraction; assay type: toxicity, organism-based; details: salmonella enterica subsp. enterica serovar typhimurium; in short: as §1
Salmonella typhimurium [17] = assay: Mutagenicity in Salmonella typhimurium TA98 at 3.1 to 250 ug/plate in absence of S9 fraction; assay type: toxicity, organism-based; details: salmonella enterica subsp. enterica serovar typhimurium; in short: as §1
[18] = Aqueous stability of the compound in Tris.HCl buffer at pH 8.3 at 1 mM after 24 hrs by spectrophotometric analysis; assay type: physicochemical; details: pH 8.3, 24 h, 1000 µM; in short: as §2
Salmonella typhimurium [19] = assay: Mutagenicity in Salmonella typhimurium TA98 at 500 ug/plate in presence of S9 fraction; assay type: toxicity, organism-based; details: salmonella enterica subsp. enterica serovar typhimurium; in short: as §1
Salmonella typhimurium [20] = assay: Mutagenicity in Salmonella typhimurium TA98 at 500 ug/plate in absence of S9 fraction; assay type: toxicity, organism-based; details: salmonella enterica subsp. enterica serovar typhimurium; in short: as §1
[21] = Cytotoxicity against mouse J774.1 cells assessed as cell viability after 72 hrs by MTT assay; assay type: cell-based; details: J774.1, 72 h
Salmonella typhimurium [22] = assay: Mutagenicity in Salmonella typhimurium TA98 at 4.9 to 400 ug/plate in presence of S9 fraction; assay type: toxicity, organism-based; details: salmonella enterica subsp. enterica serovar typhimurium; in short: as §1
Salmonella typhimurium [23] = assay: Mutagenicity in Salmonella typhimurium TA98 at 4.9 to 400 ug/plate in absence of S9 fraction; assay type: toxicity, organism-based; details: salmonella enterica subsp. enterica serovar typhimurium; in short: as §1
Salmonella typhimurium [24] = assay: Mutagenicity in Salmonella typhimurium TA98 at 150 ug/plate in presence of S9 fraction; assay type: toxicity, organism-based; details: salmonella enterica subsp. enterica serovar typhimurium; in short: as §1
Salmonella typhimurium [25] = assay: Mutagenicity in Salmonella typhimurium TA98 at 150 ug/plate in absence of S9 fraction; assay type: toxicity, organism-based; details: salmonella enterica subsp. enterica serovar typhimurium; in short: as §1

SMILES | IC50 (Leishmania amazonensis) [µM] | IC50 (Trypanosoma cruzi [2]) [µM] | selectivity ratio [3] | IC50 (Trypanosoma cruzi [4]) [µM] | Selectivity Index [5] | IC50 [6] [µM] | MIC [7] [µM] | selectivity ratio [11] | Stability (Plasma) | Stability [13] | Stability [14] | Stability [15] | Stability [18] | other results
Nc1ccc([N+](=O)[O-])cc1N | – | – | – | – | – | – | – | – | – | – | – | – | – | Activity (Salmonella typhimurium [1]): Toxic
O=C(N/N=C/c1ccc2no[n+]([O-])c2c1)c1ccc2c(c1)OCO2 | 1.3 | 50 | < 5 | > 28.4 | <2 | 174 | > 76.7 | 134 | – | – | – | – | – | Activity (Salmonella typhimurium [8]): Non-toxic; Activity (Salmonella typhimurium [9]): Non-toxic; selectivity ratio [10]: 28.5
Cc1nc2ccccn2c1C(=O)N/N=C/c1c(-c2ccccc2)no[n+]1[O-] | – | 5 | 62 | 0.91 | 3.2 | 56.2 | 17.3 (≈ 6.27 µg/mL) | – | Stable | Stable | Stable | Stable | – | selectivity ratio [12]: 12; Activity (Salmonella typhimurium [16]): Non-toxic; Activity (Salmonella typhimurium [17]): Non-toxic
O=C(N/N=C/c1ccc2no[n+]([O-])c2c1)c1cnn(-c2ccccc2)c1 | 1.4 | 29.5 | – | > 30.9 | <2 | 37.1 | > 17.9 | 27 | – | – | – | – | – | selectivity ratio [10]: 5
Cc1c(/C=N/NC(=O)c2ccncc2)no[n+]1[O-] | 25.3 | > 300 | – | > 40.5 | >250 | > 400 | 1.6 (≈ 0.396 µg/mL) | > 16 | Stable | Stable | Stable | Stable | Stable | Activity (Salmonella typhimurium [8]): Non-toxic; Activity (Salmonella typhimurium [9]): Non-toxic
O=C(N/N=C/c1c(-c2ccccc2)no[n+]1[O-])c1ccc2c(c1)OCO2 | – | 50 | > 5 | < 30.7 | <2 | 162 | > 71 | – | Stable | Stable | Stable | Stable | Stable | Activity (Salmonella typhimurium [16]): Non-toxic; Activity (Salmonella typhimurium [17]): Non-toxic
Cc1[nH]cnc1C(=O)N/N=C/c1ccc2no[n+]([O-])c2c1 | – | 172 | < 1 | > 35 | 0.8 | 33.9 | 43.7 (≈ 12.5 µg/mL) | – | – | – | – | – | – | Activity (Salmonella typhimurium [19]): Toxic; Activity (Salmonella typhimurium [20]): Toxic
COc1cc(/C=N/NC(=O)c2no[n+]([O-])c2C)ccc1O | 1.7 | – | – | – | – | > 400 | > 85.6 | > 235 | – | – | – | – | – | Activity (Salmonella typhimurium [8]): Non-toxic; Activity (Salmonella typhimurium [9]): Non-toxic; selectivity ratio [10]: 50
C[C@@H]1[C@H](O)[C@@H](C)/C=C/C=C/C=C/C=C/C=C/C=C/C=C/[C@H](O[C@@H]2O[C@H](C)[C@@H](O)[C@H](N)[C@@H]2O)C[C@@H]2O[C@](O)(C[C@@H](O)C[C@@H](O)[C@H](O)CC[C@@H](O)C[C@@H](O)CC(=O)O[C@H]1C)C[C@H](O)[C@H]2C(=O)O [AMPHOTERICIN B] | – | – | – | – | – | – | – | 4.7 | – | – | – | – | – | IC50 [21]: 0.52 µM
O=C(N/N=C/c1c(-c2ccccc2)no[n+]1[O-])c1ccncc1 | – | 11 | > 63 | 6.4 | >667 | > 400 | 0.6 (≈ 0.186 µg/mL) | – | Stable | Stable | Stable | Stable | Stable | selectivity ratio [12]: 2.5; Activity (Salmonella typhimurium [22]): Non-toxic; Activity (Salmonella typhimurium [23]): Non-toxic
O=C(N/N=C/c1ccc2no[n+]([O-])c2c1)c1ccncc1 | – | 33.4 | 24 | 5.6 | 385 | 135 | 0.35 (≈ 0.0991 µg/mL) | – | Stable | Stable | Stable | Stable | Stable | selectivity ratio [12]: 2.5; Activity (Salmonella typhimurium [24]): Toxic; Activity (Salmonella typhimurium [25]): Toxic

— ChEMBL document CHEMBL2331334, “Hybrid furoxanyl N-acylhydrazone derivatives as hits for the development of neglected diseases drug candidates” (Eur J Med Chem, 2013)
